The structures appear in SMILES notation. “And” between values parts separate entries of the source, which are not always exact repeats. Identical values can stand only once. Where only a bound is given, the exact number is not on record here.

The record followed here is PMC7941214 (Journal of medicinal chemistry, 2019).

One data set has as its system E. cloacae NCTC 13405. Briefly: Broth microdilution MIC/MBC, E. cloacae. In kind it is cell-based, Enterobacter cloacae. Conditions: for MIC E. cloacae NCTC 13405: value before the parentheses, two values = two repeats; for MBC E. cloacae NCTC 13405: value in parentheses. A digest of the protocol: (§1)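 CLSI broth microdilution in cation-adjusted Mueller–Hinton broth. Log-phase cultures were diluted to 7.5 × 10^5 CFU/mL, then mixed 1:1 with 2-fold serial dilutions of gold complexes from DMSO or water stocks, in triplicate, and held 37 °C, 18 h, static. MIC: lowest concentration giving >90% inhibition by OD600 against medium-only and bacteria-only wells. […] E. coli ATCC 25922 quality control was checked each run with ciprofloxacin and […].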

The test system of the next data set is A. baumannii NCTC 13420. Briefly: Broth microdilution MIC/MBC, A. baumannii. Format: cell-based, Acinetobacter baumannii. Conditions: for MIC A. baumannii NCTC 13420: value before the parentheses, two values = two repeats; for MBC A. baumannii NCTC 13420: value in parentheses.
The test system of the next data set is E. coli ATCC 25922. In words: Broth microdilution MIC/MBC, E. coli. To be noted: for MIC E. coli ATCC 25922: value before the parentheses, two values = two repeats; for MBC E. coli ATCC 25922: value in parentheses. Format: cell-based, Escherichia coli. A digest of the protocol:
as §1

For the next data set, the system named is S. aureus JE2 (USA300). In words: Broth microdilution MIC/MBC, S. aureus. Format: cell-based, Staphylococcus aureus. Conditions: for MBC S. aureus JE2 (USA300): value in parentheses; for MIC S. aureus JE2 (USA300): value before the parentheses, two values = two repeats. A digest of the protocol:
as §1

Data set [1] has as its system K. pneumoniae ATCC 700603. Briefly: Broth microdilution MIC/MBC, K. pneumoniae. In kind it is cell-based, Klebsiella pneumoniae. To be noted: for MIC K. pneumoniae ATCC 700603: value before the parentheses, two values = two repeats; for MBC K. pneumoniae ATCC 700603: value in parentheses. A digest of the protocol:
as §1

For the next data set, the system named is P. aeruginosa NCTC 13437. In words: Broth microdilution MIC/MBC, P. aeruginosa. Format: cell-based, Pseudomonas aeruginosa. To be noted: for MIC P. aeruginosa NCTC 13437: value before the parentheses, two values = two repeats; for MBC P. aeruginosa NCTC 13437: value in parentheses. Put shortly:
as §1

Another data set deals with E. faecium ATCC 700221. Briefly: Broth microdilution MIC/MBC, E. faecium. In kind it is cell-based, Enterococcus faecium. Conditions: for MIC E. faecium ATCC 700221: value before the parentheses, two values = two repeats; for MBC E. faecium ATCC 700221: value in parentheses. A digest of the protocol: as §1
A further data set is described as follows: Log P determination. Conditions: n-octanol/water, Au by FAAS.

`CC[PH](CC)(CC)[Au][O]C1OC(CO)C(OC2OC(CO)C(O)C(O)C2O)C(O)C1O` [Compound 13, [β-D-Galactopyranosyl-(1→4)-β-D-glucopyranosato]-(triethylphosphine) Gold(I)]: in the data set on E. cloacae NCTC 13405, the MIC E. cloacae NCTC 13405 was 190 µM and the MBC E. cloacae NCTC 13405 is 190 µM. For the same compound, in the data set on A. baumannii NCTC 13420, the “MIC A. baumannii NCTC 13420” value is 24 µM and 48 µM; the “MBC A. baumannii NCTC 13420” value amounted to 190 µM. In the data set on E. coli ATCC 25922, the MIC E. coli ATCC 25922 was determined as 24 µM and the MBC E. coli ATCC 25922 was 24 µM. Also, in the data set with S. aureus JE2 (USA300), the “MBC S. aureus JE2 (USA300)” value was 0.09 µM. Also, in data set [1], the MIC K. pneumoniae ATCC 700603 is 381 µM and the MBC K. pneumoniae ATCC 700603 came out at 381 µM. Also, in the data set with P. aeruginosa NCTC 13437, the MIC P. aeruginosa NCTC 13437 stood at 381 µM and the MBC P. aeruginosa NCTC 13437 amounted to 381 µM. Further, in the data set on E. faecium ATCC 700221, the “MIC E. faecium ATCC 700221” value was 0.09 µM and the “MBC E. faecium ATCC 700221” value is 0.4 µM.

`COc1ccc([P+]([Au-][S][C@@H]2OC(COC(C)=O)[C@@H](OC(C)=O)[C@H](OC(C)=O)C2OC(C)=O)(c2ccc(OC)cc2)c2ccc(OC)cc2)cc1` (stereo partly drawn) [Compound 34, (2,3,4,6-Tetra-O-acetyl-1-thio-β-D-glucopyranosato)(tris(4-methoxyphenyl)phosphine) Gold(I)]: the “log P” value in the data set “Log P determination” is listed as above 3.03. Further, in the data set on E. cloacae NCTC 13405, the “MIC E. cloacae NCTC 13405” value is above 281 µM. The “MIC A. baumannii NCTC 13420” value with A. baumannii NCTC 13420 is above 281 µM. In addition, the “MIC E. coli ATCC 25922” value in the data set with E. coli ATCC 25922 was above 281 µM. In addition, in the data set on S. aureus JE2 (USA300), the “MIC S. aureus JE2 (USA300)” value was 1 µM and the “MBC S. aureus JE2 (USA300)” value was found to be 2 µM. In addition, the “MIC K. pneumoniae ATCC 700603” value in data set [1] is above 281 µM. For the same compound, the “MIC P. aeruginosa NCTC 13437” value in the data set on P. aeruginosa NCTC 13437 was above 281 µM. Also, in the data set on E. faecium ATCC 700221, the “MIC E. faecium ATCC 700221” value is 2 µM and 4 µM; the “MBC E. faecium ATCC 700221” value was 4 µM.

As to `CP(C)C.[Cl][Au]` [Compound 24, (Trimethylphosphine)gold Chloride], the lipophilicity (log P) in the data set “Log P determination” was found to be 0.16. For the same compound, in the data set with E. cloacae NCTC 13405, the MIC E. cloacae NCTC 13405 was 3 µM and the MBC E. cloacae NCTC 13405 amounted to 3 µM. In the data set with A. baumannii NCTC 13420, the “MIC A. baumannii NCTC 13420” value is 7 µM and 13 µM; the “MBC A. baumannii NCTC 13420” value worked out at 13 µM. Further, in the data set on E. coli ATCC 25922, the MIC E. coli ATCC 25922 was 7 µM and the MBC E. coli ATCC 25922 was found to be 7 µM. In the data set with S. aureus JE2 (USA300), the “MIC S. aureus JE2 (USA300)” value was 0.1 µM and 0.2 µM; the “MBC S. aureus JE2 (USA300)” value was 1.6 µM. In addition, in data set [1], the “MIC K. pneumoniae ATCC 700603” value is 7 µM and 13 µM; the “MBC K. pneumoniae ATCC 700603” value came out at 13 µM. For the same compound, in the data set on P. aeruginosa NCTC 13437, the MIC P. aeruginosa NCTC 13437 was 52 µM and the MBC P. aeruginosa NCTC 13437 worked out at 52 µM. In the data set on E. faecium ATCC 700221, the “MIC E. faecium ATCC 700221” value was 0.4 µM and the “MBC E. faecium ATCC 700221” value came out at 3 µM.

Consider `CC[P+](CC)(CC)[Au-][S][C@@H]1OC(CO)[C@@H](O)[C@H](O)C1NC(C)=O` (stereo partly drawn) [Compound 12, (2-Acetamido-2-deoxy-1-thio-β-D-glucopyranosato)-(triethylphosphine) Gold(I)], for which the “log P” value in “Log P determination” was −0.89. In the data set with E. cloacae NCTC 13405, the “MIC E. cloacae NCTC 13405” value was determined as 116 µM and the “MBC E. cloacae NCTC 13405” value amounted to 232 µM. Moreover, in the data set with A. baumannii NCTC 13420, the “MIC A. baumannii NCTC 13420” value was 15 µM and 29 µM; the “MBC A. baumannii NCTC 13420” value is 116 µM. In addition, in the data set on E. coli ATCC 25922, the “MIC E. coli ATCC 25922” value was 7 µM and 4 µM; the “MBC E. coli ATCC 25922” value stood at 7 µM. Besides, in the data set on E. coli ATCC 25922 (vs auranofin), the “fold enhancement of activity over auranofin, E. coli” value is reported as 2–3. Further, in the data set with S. aureus JE2 (USA300), the “MIC S. aureus JE2 (USA300)” value was 0.02 µM and the “MBC S. aureus JE2 (USA300)” value turned out to be 0.05 µM. Moreover, the “fold enhancement of activity over auranofin, S. aureus” value in the data set with S. aureus JE2 (USA300) (vs auranofin) is recorded as 2–3. Also, in data set [1], the MIC K. pneumoniae ATCC 700603 turned out to be 464 µM and the MBC K. pneumoniae ATCC 700603 stood at 464 µM. In addition, in the data set with P. aeruginosa NCTC 13437, the MIC P. aeruginosa NCTC 13437 came to 464 µM and the MBC P. aeruginosa NCTC 13437 was found to be 464 µM. In the data set on E. faecium ATCC 700221, the “MIC E. faecium ATCC 700221” value was 0.05 µM and 0.1 µM; the “MBC E. faecium ATCC 700221” value was found to be 0.5 µM.

As to `CC[PH](CC)(CC)[Au][S]c1ccccc1N` [Compound 16, (2-Aminobenzenethiolato)(triethylphosphine) Gold(I)], the “log P” value in “Log P determination” amounted to 0.61. For the same compound, in the data set with A. baumannii NCTC 13420, the “MIC A. baumannii NCTC 13420” value was 18 µM and 36 µM; the “MBC A. baumannii NCTC 13420” value was found to be 18 µM. For the same compound, in the data set on E. coli ATCC 25922, the MIC E. coli ATCC 25922 was 36 µM and the MBC E. coli ATCC 25922 was 36 µM. In addition, in the data set on S. aureus JE2 (USA300), the “MIC S. aureus” value is reported as “in the nanomolar range”, the “MIC S. aureus JE2 (USA300)” value was 0.009 µM and the “MBC S. aureus JE2 (USA300)” value was determined as 0.6 µM. Besides, in data set [1], the MIC K. pneumoniae ATCC 700603 is 146 µM and the MBC K. pneumoniae ATCC 700603 was 146 µM. Further, in the data set with P. aeruginosa NCTC 13437, the MIC P. aeruginosa NCTC 13437 was determined as 291 µM and the MBC P. aeruginosa NCTC 13437 was determined as 291 µM. For the same compound, in the data set on E. faecium ATCC 700221, the “MIC E. faecium ATCC 700221” value came out at 0.02 µM and the “MBC E. faecium ATCC 700221” value was 0.1 µM. Further, in the data set with E. faecium ATCC 700221 (vs auranofin), the “fold enhancement of activity over auranofin, E. faecium” value was “more than 7”.

As for `Fc1ccc([PH+](c2ccc(F)cc2)c2ccc(F)cc2)cc1.[Cl][Au]` [Compound 29, (Tris(4-fluorophenyl)phosphine)gold Chloride], the “log P” value in the data set “Log P determination” was above 4.04. Further, the “MIC E. cloacae NCTC 13405” value in the data set on E. cloacae NCTC 13405 is above 467 µM. Also, in the data set with A. baumannii NCTC 13420, the “MIC A. baumannii NCTC 13420” value was 29 µM and 58 µM; the “MBC A. baumannii NCTC 13420” value came out at 233 µM. For the same compound, the “MIC E. coli ATCC 25922” value with E. coli ATCC 25922 is above 467 µM. For the same compound, in data set [1], the “MIC K. pneumoniae ATCC 700603” value is above 467 µM. The “MIC P. aeruginosa NCTC 13437” value with P. aeruginosa NCTC 13437 is above 467 µM. In addition, in the data set on E. faecium ATCC 700221, the “MIC E. faecium ATCC 700221” value was 2 µM and 4 µM; the “MBC E. faecium ATCC 700221” value worked out at 4 µM.
